Laboratory results from ChEMBL document CHEMBL5149984, “Discovery of HN37 as a Potent and Chemically Stable Antiepileptic Drug Candidate” (J Med Chem, 2021).

How the values were obtained:
Mus musculus [1] = species: Mus musculus; assay: Anticonvulsant activity in C57BL/6 mouse 6 Hz seizure model at 44 mA measured after 1 hr; type: functional
Mus musculus [2] = species: Mus musculus; assay: Anticonvulsant activity in C57BL/6 mouse 6 Hz seizure model at 32 mA measured after 1 hr; type: functional
[3] = Neurotoxicity in Kunming mouse assessed as motor impairment rate at 60 mg/kg, po after 1 hr by rotarod test; type: toxicity, organism-based; conditions: in vivo
Outline: (§1)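 Male KM mice dosed intragastrically with compound freshly suspended in 0.5% CMC-Na. Rotarod performance scored 1 h after dosing as the fraction of animals showing motor impairment. Fisher's exact test versus vehicle; TD50 from nonlinear dose−response fit.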

[4] = target: T1, Potassium voltage-gated channel subfamily KQT member 4 (Homo sapiens) (UniProt P56696); assay: Agonist activity at human KCNQ4 channel expressed in CHO cells assessed as amplitude change of outward current at 10 uM by patch clamp method; type: cell-based; conditions: filed as agonist
T1 sequence (whole entry): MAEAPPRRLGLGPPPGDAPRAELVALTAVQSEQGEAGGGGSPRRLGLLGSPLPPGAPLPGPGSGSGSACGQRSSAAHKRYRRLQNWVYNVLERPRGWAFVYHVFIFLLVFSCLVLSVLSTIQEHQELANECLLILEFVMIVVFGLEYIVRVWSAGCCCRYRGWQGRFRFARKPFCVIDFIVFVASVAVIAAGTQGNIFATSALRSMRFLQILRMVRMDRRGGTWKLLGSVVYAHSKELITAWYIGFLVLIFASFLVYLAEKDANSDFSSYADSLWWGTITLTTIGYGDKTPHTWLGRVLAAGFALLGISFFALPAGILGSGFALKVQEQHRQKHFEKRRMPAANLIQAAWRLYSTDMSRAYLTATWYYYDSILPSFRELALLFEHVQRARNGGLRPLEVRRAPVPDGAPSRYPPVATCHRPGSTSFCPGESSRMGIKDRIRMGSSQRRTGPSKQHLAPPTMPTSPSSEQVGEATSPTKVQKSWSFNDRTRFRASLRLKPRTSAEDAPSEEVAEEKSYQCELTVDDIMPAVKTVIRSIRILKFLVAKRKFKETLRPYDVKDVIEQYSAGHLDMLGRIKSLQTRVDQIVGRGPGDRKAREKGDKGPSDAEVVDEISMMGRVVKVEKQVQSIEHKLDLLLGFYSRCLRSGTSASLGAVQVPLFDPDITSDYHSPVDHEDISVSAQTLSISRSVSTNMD
Outline: (§2)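 Whole-cell patch clamp at room temperature on CHO cells (DMEM/F12, 10% FBS) transiently co-transfected with EGFP and hKCNQ1, rKCNQ2, rKCNQ3 A278T, hKCNQ4 or hKCNQ5; KCNQ2/3 at 1:1 cDNA ratio. Pipette solution 145 mM KCl, 5 mM MgATP, pH 7.3; bath 140 mM NaCl, 5 mM KCl, pH 7.4, under perfusion. V1/2 from Boltzmann fits; I/I0 is current amplitude with versus without compound; n = 4−6.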

Mus musculus [5] = species: Mus musculus; assay: Anticonvulsant activity in Kunming mouse assessed as reduction in MES-induced seizure after 1 hr; type: functional
Outline: (§3)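 MES test in male KM mice. Compounds freshly suspended in 0.5% CMC-Na and given by gavage at 20 mL/kg; 160 V stimulus through ear clips. Protection scored as absence of hindlimb tonic extension; time course at 0.25, 0.5, 1 and 2 h, otherwise tested at 1 h. ED50 from dose−response by nonlinear regression; Fisher's exact test versus vehicle.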

Mus musculus [6] = species: Mus musculus; assay: Anticonvulsant activity in MES induced Kunming mouse model of seizure assessed as EC50 in plasma; type: functional, organism-based
Outline: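 After the MES test in KM mice (oral dosing in 0.5% CMC-Na, 1 h), animals were killed immediately and plasma and brain concentrations were measured by LC−MS/MS. EC50 from concentration−response curves of protection against plasma concentration, by nonlinear regression.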

[7] = target: Potassium voltage-gated channel subfamily KQT member 2/member 3 (Rattus norvegicus, UniProt O88943+O88944); assay: Agonist activity at rat KCNQ2/3 channel expressed in CHO cells by patch clamp method; type: cell-based; outline: as §2
[8] = target: Potassium voltage-gated channel subfamily KQT member 2 (Rattus norvegicus) (UniProt O88943); assay: Agonist activity at rat Kv7.2 channel expressed in CHO cells assessed as amplitude change of outward current at 10 uM by whole cell patch clamp based electrophysiological method; conditions: filed as agonist
Outline: (§4)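 Rat KCNQ2 cotransfected with EGFP plasmid by Lipofectamine 3000 into CHO cells (DMEM/F12, 10% FBS; split 24 h before transfection). Whole-cell recording at room temperature. Pipette: 145 mM KCl, 1 mM MgCl2, 5 mM EGTA, 10 mM HEPES, 5 mM MgATP, pH 7.3. Bath, constantly perfused: 140 mM NaCl, 5 mM KCl, 2 mM CaCl2, 1.5 mM MgCl2, 10 mM glucose, 10 mM HEPES, pH 7.4. Signals filtered at 1 kHz. Compound at 10 μM. I/I0 is outward current amplitude with over without compound. ΔV1/2 is the shift in V1/2 from Boltzmann fits of activation curves. Mean ± SEM.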

Mus musculus [9] = assay: Anticonvulsant activity in po dosed MES induced Kunming mouse model of seizure; type: functional; outline: as §3
Mus musculus [10] = species: Mus musculus; assay: Anticonvulsant activity in Kunming mouse assessed as reduction in Sc-PTZ induced seizure after 1 hr; type: functional
Outline: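 sc-PTZ test in male KM mice. Compound suspended in 0.5% CMC-Na and given orally 1 h before PTZ (freshly dissolved in normal saline, 100 mg/kg). Protection against clonic seizures scored; ED50 by nonlinear regression.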

[11] = target: Potassium voltage-gated channel subfamily KQT member 2 (Rattus norvegicus, UniProt O88943); assay: Agonist activity at rat KCNQ2 channel expressed in CHO cells by patch clamp method; type: cell-based; outline: as §2
[12] = target: Potassium voltage-gated channel subfamily KQT member 2 (Rattus norvegicus) (UniProt O88943); assay: Agonist activity at rat Kv7.2 channel expressed in CHO cells assessed as shift of half voltage of maximal activation at 10 uM by whole cell patch clamp based electrophysiological method; conditions: filed as agonist; outline: as §4
[13] = Cmax in Kunming mouse plasma at 5 mg/kg, po measured upto 24 hrs by LC-MS/MS method; type: ADME, organism-based; parameters: dose 5 mg/kg, time < 24 hrs, route po
Outline: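 KM male mice (18−24 g), fasted 12 h before and 2 h after dosing. HN37 given orally at 5 mg/kg in 5% DMSO/5% Tween 80/90% saline, or iv at 2 mg/kg after dilution in saline with 1% Tween 80; n = 3 per time point. Blood sampled 0.25–24 h (from 0.083 h after iv); whole brain taken after oral dosing. Plasma and brain extracted with acetonitrile, quantified by LC−MS/MS; AUC0−t by trapezoidal method.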

[14] = Neurotoxicity in Kunming mouse assessed as motor impairment rate at 90 mg/kg, po after 1 hr by rotarod test; type: toxicity, organism-based; conditions: in vivo; outline: as §1
CYP2C19 = CYP2C19 (Homo sapiens, UniProt P33261); assay: Inhibition of human liver microsome CYP2C19 at 0.10 to 50 uM preincubated with NADPH for 0.5 hrs followed by substrate addition by LC-MS/MS method relative to control; type: ADME; conditions: liver microsomes, dose 0.1-50 µM
Sequence of CYP2C19 (P33261 whole entry): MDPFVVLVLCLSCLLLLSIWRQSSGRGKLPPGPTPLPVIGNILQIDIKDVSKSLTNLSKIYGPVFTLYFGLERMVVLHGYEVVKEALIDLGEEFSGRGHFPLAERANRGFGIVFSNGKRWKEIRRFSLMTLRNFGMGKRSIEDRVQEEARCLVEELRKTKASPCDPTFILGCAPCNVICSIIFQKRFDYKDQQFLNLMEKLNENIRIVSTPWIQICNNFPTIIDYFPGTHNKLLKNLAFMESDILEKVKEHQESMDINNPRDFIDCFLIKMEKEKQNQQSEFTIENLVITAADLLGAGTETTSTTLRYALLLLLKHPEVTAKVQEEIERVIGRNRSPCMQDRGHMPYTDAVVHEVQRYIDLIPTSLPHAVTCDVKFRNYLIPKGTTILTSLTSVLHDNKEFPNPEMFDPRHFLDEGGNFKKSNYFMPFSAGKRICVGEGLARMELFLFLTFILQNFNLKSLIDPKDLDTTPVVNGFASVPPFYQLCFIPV

Sequence of Potassium voltage-gated channel subfamily KQT member 2 (Rattus norvegicus) (O88943 whole entry, the tested form may be a part): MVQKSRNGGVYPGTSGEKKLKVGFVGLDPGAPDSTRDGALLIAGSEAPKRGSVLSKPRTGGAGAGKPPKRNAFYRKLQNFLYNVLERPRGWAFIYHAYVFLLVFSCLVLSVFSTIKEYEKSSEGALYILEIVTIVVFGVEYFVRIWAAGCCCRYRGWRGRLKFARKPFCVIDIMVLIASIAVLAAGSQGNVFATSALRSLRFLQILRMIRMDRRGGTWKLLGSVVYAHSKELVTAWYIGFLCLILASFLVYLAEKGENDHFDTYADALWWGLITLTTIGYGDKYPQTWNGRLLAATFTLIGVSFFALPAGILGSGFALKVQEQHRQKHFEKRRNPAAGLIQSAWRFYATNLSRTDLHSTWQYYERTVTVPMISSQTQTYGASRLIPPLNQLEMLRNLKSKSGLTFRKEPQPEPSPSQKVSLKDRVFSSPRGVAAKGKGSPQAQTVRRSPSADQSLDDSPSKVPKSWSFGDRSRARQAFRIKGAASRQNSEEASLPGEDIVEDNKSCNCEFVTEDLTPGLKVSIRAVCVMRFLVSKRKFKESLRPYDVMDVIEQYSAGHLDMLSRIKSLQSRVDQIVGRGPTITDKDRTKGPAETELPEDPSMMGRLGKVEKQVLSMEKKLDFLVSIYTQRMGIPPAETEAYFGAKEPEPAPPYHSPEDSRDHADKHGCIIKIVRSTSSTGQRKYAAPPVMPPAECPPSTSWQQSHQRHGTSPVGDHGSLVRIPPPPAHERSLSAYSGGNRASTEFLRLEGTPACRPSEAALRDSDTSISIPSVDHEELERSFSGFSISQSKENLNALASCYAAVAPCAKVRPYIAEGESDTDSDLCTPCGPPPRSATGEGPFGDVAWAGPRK
Sequence of Potassium voltage-gated channel subfamily KQT member 2 (O88943 whole entry): as the sequence (O88943 whole entry, the tested form may be a part) above
Sequence of Potassium voltage-gated channel subfamily KQT member 2/member 3 (O88943 whole entry): as the sequence (O88943 whole entry, the tested form may be a part) above
Sequence of Potassium voltage-gated channel subfamily KQT member 2/member 3 (O88944 whole entry): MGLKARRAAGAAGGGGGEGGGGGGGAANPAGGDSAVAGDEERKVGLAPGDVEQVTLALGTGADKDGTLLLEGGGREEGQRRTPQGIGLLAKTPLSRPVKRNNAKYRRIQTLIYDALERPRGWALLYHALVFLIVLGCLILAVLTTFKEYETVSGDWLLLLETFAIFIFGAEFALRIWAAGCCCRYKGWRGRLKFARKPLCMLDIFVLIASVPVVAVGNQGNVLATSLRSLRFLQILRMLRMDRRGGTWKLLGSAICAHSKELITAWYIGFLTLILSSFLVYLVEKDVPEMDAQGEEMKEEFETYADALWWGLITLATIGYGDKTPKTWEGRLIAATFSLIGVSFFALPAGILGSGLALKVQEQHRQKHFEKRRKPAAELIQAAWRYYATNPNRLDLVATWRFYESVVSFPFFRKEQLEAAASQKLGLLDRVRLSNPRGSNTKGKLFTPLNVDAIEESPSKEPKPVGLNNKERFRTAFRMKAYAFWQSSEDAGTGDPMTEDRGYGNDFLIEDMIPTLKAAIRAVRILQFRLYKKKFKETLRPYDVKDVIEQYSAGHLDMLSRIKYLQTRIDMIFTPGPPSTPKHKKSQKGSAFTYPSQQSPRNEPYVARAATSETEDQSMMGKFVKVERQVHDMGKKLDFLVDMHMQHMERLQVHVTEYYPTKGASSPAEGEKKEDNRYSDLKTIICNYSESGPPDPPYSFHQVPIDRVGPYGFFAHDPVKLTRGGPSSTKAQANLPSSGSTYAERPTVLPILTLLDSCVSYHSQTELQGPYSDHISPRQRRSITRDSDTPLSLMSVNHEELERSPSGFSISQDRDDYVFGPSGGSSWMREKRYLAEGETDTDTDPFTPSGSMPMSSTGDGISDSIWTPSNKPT

SMILES | ED50 (Mus musculus [1]) [mg/kg] | ED50 (Mus musculus [2]) [mg/kg] | Activity [3] | Activity [4] | ED50 (Mus musculus [5]) [mg/kg] | EC50 (Mus musculus [6]) [nM] | EC50 [7] [nM] | Activity [8] | ED50 (Mus musculus [9]) [mg/kg] | ED50 (Mus musculus [10]) [mg/kg] | EC50 [11] [nM] | Activity [12] [mV] | Cmax [13] [ng/mL] | Activity [14] [%] | inhibition at 0.5 h, up to 50 µM (CYP2C19) [%]
CCOC(=O)Nc1ccc(NCc2ccc(F)cc2)cc1N [EZOGABINE] | 102 | 65.9 | Non-Toxic | 2.85 | 38.6 | 20000 | 4150 | 1.79 | 38.6 | > 56 | 2040 | -33.2 |  |  | 
C#CCN(Cc1ccc(F)cc1)c1cc(C)c(NC(=O)OC)c(C)c1 | 29.9 | 16.8 | Non-Toxic |  | 1.9 | 50 | 33.1 | 4.75 | 1.9 | 9.8 | 37 | -38.5 | 134 | 62.5 | < 25
